# From ChEMBL document CHEMBL4043182, “On the synthesis of quinone-based BODIPY hybrids: New insights on antitumor activity and mechanism of action in cancer cells” (Bioorg Med Chem Lett, 2017)
# Assays:
# [1] = tested on: PC-3; experiment: Cytotoxicity against human PC3 cells after 24 hrs in presence of GSH-OEt by MTT assay; assay type: functional, cell-based; conditions: PC-3, 24 h
# How it was run: (§1)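 24 h MTT exposure (0.04–40.92 µM in 0.1% DMSO), with or without co-treatment with GSH ethyl ester (15 mM) to gauge the ROS contribution. MTT was 0.5 mg/mL for 3 h, with formazan dissolved in DMSO and absorbance at 595 nm expressed as % of control. Triplicate, repeated at least three times.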
# [2] = tested on: MDA-MB-435; experiment: Antiproliferative activity against human MDA-MB-435 cells after 72 hrs by MTT assay; assay type: functional, cell-based; conditions: MDA-MB-435, 72 h
# How it was run: (§2)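 MTT reduction: cancer lines plated at 0.7×10^5 to 0.3×10^6 cells/well, V79 and L929 fibroblasts at 0.5×10^5 cells/well. Compounds in DMSO (0.1%) were given for 24 h at 0.04–40.92 µM or 72 h at 0.04–8.19 µM. Fresh medium with 0.5 mg/mL MTT was added for 3 h, then formazan was dissolved in DMSO and read at 595 nm as % of control. IC50 came from nonlinear regression with 95% CI. Doxorubicin (0.001–1.06 µM) was the positive control. Triplicate, ≥3 repeats.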
# [3] = tested on: L929; experiment: Cytotoxicity against mouse L929 cells after 24 hrs in presence of GSH-OEt by MTT assay; assay type: cell-based; conditions: L929, 24 h; how it was run: as §1
# [4] = tested on: SF-295; experiment: Cytotoxicity against human SF295 cells after 24 hrs in absence of GSH-OEt by MTT assay; assay type: functional, cell-based; conditions: SF-295, 24 h; how it was run: as §1
# [5] = tested on: V79; experiment: Antiproliferative activity against chinese hamster V79 cells after 72 hrs by MTT assay; assay type: cell-based; conditions: Cricetulus griseus, V79, 72 h; how it was run: as §2
# [6] = tested on: L929; experiment: Antiproliferative activity against mouse L929 cells after 72 hrs by MTT assay; assay type: cell-based; conditions: L929, 72 h; how it was run: as §2
# [7] = tested on: PC-3; experiment: Antiproliferative activity against human PC3 cells after 72 hrs by MTT assay; assay type: functional, cell-based; conditions: PC-3, 72 h; how it was run: as §2
# [8] = tested on: SF-295; experiment: Antiproliferative activity against human SF295 cells after 72 hrs by MTT assay; assay type: functional, cell-based; conditions: SF-295, 72 h; how it was run: as §2
# [9] = tested on: L929; experiment: Cytotoxicity against mouse L929 cells after 24 hrs in absence of GSH-OEt by MTT assay; assay type: cell-based; conditions: L929, 24 h; how it was run: as §1
# [10] = tested on: HCT-116; experiment: Antiproliferative activity against human HCT116 cells after 72 hrs by MTT assay; assay type: functional, cell-based; conditions: HCT-116, 72 h; how it was run: as §2
# [11] = tested on: SF-295; experiment: Cytotoxicity against human SF295 cells after 24 hrs in presence of GSH-OEt by MTT assay; assay type: functional, cell-based; conditions: SF-295, 24 h; how it was run: as §1
# [12] = tested on: SW-620; experiment: Antiproliferative activity against human SW620 cells after 72 hrs by MTT assay; assay type: functional, cell-based; conditions: SW-620, 72 h; how it was run: as §2
# [13] = tested on: HCT-116; experiment: Cytotoxicity against human HCT116 cells after 24 hrs in presence of GSH-OEt by MTT assay; assay type: functional, cell-based; conditions: HCT-116, 24 h; how it was run: as §1
# [14] = tested on: PC-3; experiment: Cytotoxicity against human PC3 cells after 24 hrs in absence of GSH-OEt by MTT assay; assay type: functional, cell-based; conditions: PC-3, 24 h; how it was run: as §1
# [15] = tested on: HCT-116; experiment: Cytotoxicity against human HCT116 cells after 24 hrs in absence of GSH-OEt by MTT assay; assay type: functional, cell-based; conditions: HCT-116, 24 h; how it was run: as §1
# [16] = tested on: HL-60; experiment: Induction of oxidative stress in human HL60 cells assessed as total GSH levels at 5 uM treated 24 hrs post NAC addition measured after 24 hrs by spectrophotometric analysis (reference value: 3.01 +/- 0.11 microg/mg); assay type: functional
# How it was run: (§3)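 Cells were pretreated 24 h with 5 mM NAC, then exposed 24 h to test compound at 5 µM. Controls received 0.1% DMSO. Extracts were prepared by sonication and HClO4 precipitation, then neutralized with KOH. Total glutathione was read by DTNB/glutathione reductase/NADPH rate at 412 nm. GSSG was measured after 4-vinylpyridine (0.1%, 1 h, RT) and GSH derived by difference. Values are normalized to protein, triplicates, three independent runs.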
# [17] = tested on: Jurkat; experiment: Induction of oxidative stress in human Jurkat cells assessed as GSH to GSSG ratio at 5 uM treated 24 hrs post NAC addition measured after 24 hrs by spectrophotometric analysis (reference value: 3.81 +/- 0.22 microg/mg); assay type: functional; how it was run: as §3
# [18] = tested on: HL-60; experiment: Induction of oxidative stress in human HL60 cells assessed as total GSSG levels at 5 uM treated 24 hrs post NAC addition measured after 24 hrs by spectrophotometric analysis (reference value: 0.66 +/- 0.17 microg/mg); assay type: functional; how it was run: as §3
# [19] = tested on: Jurkat; experiment: Antiproliferative activity against human Jurkat cells after 24 to 72 hrs by MTT assay; assay type: functional, cell-based; how it was run: as §2
# [20] = tested on: V79; experiment: Antiproliferative activity against chinese hamster V79 cells at 0.04 to 40.92 uM after 24 to 72 hrs by MTT assay; assay type: cell-based, Cricetulus griseus; conditions: v79, 40.92 µM; how it was run: as §2
# [21] = tested on: HL-60; experiment: Induction of oxidative stress in human HL60 cells assessed as total intracellular thiol levels at 5 uM after 24 hrs by spectrophotometric analysis (reference value: 3.61 +/- 0.22 microg/mg); assay type: functional
# [22] = Selectivity index, ratio of IC50 for mouse L929 cells to IC50 for human HL60 cells; assay type: functional
# How it was run: (§4)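 Selectivity index is the ratio of the IC50 in a non-cancer murine line (V79 or L929) to the IC50 in the cancer line. […] MTT was 0.5 mg/mL for 3 h, formazan dissolved in DMSO and read at 595 nm as % of control. IC50s were derived by nonlinear regression; triplicate, at least three repeats.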
# [23] = tested on: HL-60; experiment: Induction of oxidative stress in human HL60 cells assessed as GSH to GSSG ratio at 5 uM after 24 hrs by spectrophotometric analysis (reference value: 4.53 +/- 0.55 microg/mg); assay type: functional
# [24] = Selectivity index, ratio of IC50 for chinese hamster V79 cells to IC50 for human Jurkat cells; assay type: functional; how it was run: as §4
# [25] = tested on: Jurkat; experiment: Induction of oxidative stress in human Jurkat cells assessed as total GSSG levels at 5 uM treated 24 hrs post NAC addition measured after 24 hrs by spectrophotometric analysis (reference value: 0.78 +/- 0.33 microg/mg); assay type: functional; how it was run: as §3
# [26] = Drug uptake in lysosomes of human PC3 cells at 5 uM after 10 mins by LysoTracker Red dye-based confocal microscopic analysis; assay type: ADME, cell-based; conditions: pc-3, 10 min
# How it was run: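 PC3 cells were grown in DMEM with 10% FBS, antibiotics and 2 mM L-glutamine at 37 °C, 5% CO2. Cells were incubated with compound (5 µM) plus LysoTracker Red or MitoTracker Red for 10 min at 37 °C. Live cells were imaged in phenol red-free DMEM by confocal microscopy with a 40X oil objective, exciting at 488 nm (compound) and 543 nm (tracker dyes).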
# [27] = tested on: Jurkat; experiment: Induction of oxidative stress in human Jurkat cells assessed as total GSH levels at 5 uM after 24 hrs by spectrophotometric analysis (reference value: 3.02 +/- 0.21 microg/mg); assay type: functional
# [28] = tested on: Jurkat; experiment: Induction of oxidative stress in human Jurkat cells assessed as GSH to GSSG ratio at 5 uM after 24 hrs by spectrophotometric analysis (reference value: 3.81 +/- 0.22 microg/mg); assay type: functional
# [29] = tested on: HL-60; experiment: Induction of oxidative stress in human HL60 cells assessed as total GSH levels at 5 uM after 24 hrs by spectrophotometric analysis (reference value: 3.01 +/- 0.11 microg/mg); assay type: functional
# [30] = tested on: L929; experiment: Antiproliferative activity against mouse L929 cells at 0.04 to 40.92 uM after 24 to 72 hrs by MTT assay; assay type: cell-based; conditions: l929, 40.92 µM; how it was run: as §2
# [31] = tested on: HL-60; experiment: Induction of oxidative stress in human HL60 cells assessed as total GSSG levels at 5 uM after 24 hrs by spectrophotometric analysis (reference value: 0.66 +/- 0.17 microg/mg); assay type: functional
# [32] = tested on: Jurkat; experiment: Induction of oxidative stress in human Jurkat cells assessed as total intracellular thiol levels at 5 uM treated 24 hrs post NAC addition measured after 24 hrs by spectrophotometric analysis (reference value: 3.87 +/- 0.55 microg/mg); assay type: functional; how it was run: as §3
# [33] = tested on: HL-60; experiment: Induction of oxidative stress in human HL60 cells assessed as total intracellular thiol levels at 5 uM treated 24 hrs post NAC addition measured after 24 hrs by spectrophotometric analysis (reference value: 3.61 +/- 0.22 microg/mg); assay type: functional; how it was run: as §3
# [34] = tested on: HL-60; experiment: Induction of oxidative stress in human HL60 cells assessed as GSH to GSSG ratio at 5 uM treated 24 hrs post NAC addition measured after 24 hrs by spectrophotometric analysis (reference value: 4.53 +/- 0.55 microg/mg); assay type: functional; how it was run: as §3
# [35] = tested on: Jurkat; experiment: Induction of oxidative stress in human Jurkat cells assessed as total GSH levels at 5 uM treated 24 hrs post NAC addition measured after 24 hrs by spectrophotometric analysis (reference value: 3.02 +/- 0.21 microg/mg); assay type: functional; how it was run: as §3
# [36] = tested on: Jurkat; experiment: Induction of oxidative stress in human Jurkat cells assessed as total intracellular thiol levels at 5 uM after 24 hrs by spectrophotometric analysis (reference value: 3.87 +/- 0.55 microg/mg); assay type: functional
# [37] = tested on: Jurkat; experiment: Induction of oxidative stress in human Jurkat cells assessed as total GSSG levels at 5 uM after 24 hrs by spectrophotometric analysis (reference value: 0.78 +/- 0.33 microg/mg); assay type: functional
# [38] = tested on: HL-60; experiment: Antiproliferative activity against human HL60 cells after 24 to 72 hrs by MTT assay; assay type: functional, cell-based; how it was run: as §2
# [39] = Selectivity index, ratio of IC50 for chinese hamster V79 cells to IC50 for human HL60 cells; assay type: functional; how it was run: as §4
# [40] = Selectivity index, ratio of IC50 for mouse L929 cells to IC50 for human Jurkat cells; assay type: functional; how it was run: as §4
smiles,measurement,setting,value
CC1(C)OC2=C(C(=O)c3ccccc3C2=O)C1n1cc(CNC2=[N+]3C(=C(c4ccccc4)c4ccc(Cl)n4[B-]3(F)F)C=C2)nn1 (configuration not stated),IC50,[1],> 40 µM
same,IC50,[2],> 8.1 µM
same,IC50,[3],> 40 µM
same,IC50,[4],> 40 µM
same,IC50,[5],> 8.1 µM
same,IC50,[6],> 8.1 µM
same,IC50,[7],> 8.1 µM
same,IC50,[8],> 8.1 µM
same,IC50,[9],> 40 µM
same,IC50,[10],> 8.1 µM
same,IC50,[11],> 40 µM
same,IC50,[12],> 8.1 µM
same,IC50,[13],> 40 µM
same,IC50,[14],> 40 µM
same,IC50,[15],> 40 µM
CC1=CC(C)=[N+]2C1=C(c1ccc(OCc3cn(C4C5=C(OC4(C)C)c4ccccc4C(=O)C5=O)nn3)cc1)c1c(C)cc(C)n1[B-]2(F)F (configuration not stated),Activity,[16],1.19 µg/mg
same,Activity,[17],1.08 µg/mg
same,Activity,[18],1.47 µg/mg
same,IC50,[19],0.94 µM
same,Activity,[20],Non-Toxic
same,IC50,[2],> 7.72 µM
same,Activity,[21],3.01 µg/mg
same,Ratio IC50,[22],>8.5
same,Activity,[23],0.31 µg/mg
same,Ratio IC50,[24],>8.5
same,Activity,[25],1.44 µg/mg
same,Drug uptake,[26],Metabolite_Detected
same,Activity,[27],0.6 µg/mg
same,Activity,[28],0.21 µg/mg
same,IC50,[5],> 7.72 µM
same,Activity,[29],0.72 µg/mg
same,IC50,[6],> 7.72 µM
same,IC50,[7],2.39 µM
same,Activity,[30],Non-Toxic
same,IC50,[8],> 7.72 µM
same,Activity,[31],2.18 µg/mg
same,Activity,[32],3.11 µg/mg
same,Activity,[33],2.83 µg/mg
same,IC50,[10],2.85 µM
same,IC50,[12],> 7.72 µM
same,Activity,[34],0.76 µg/mg
same,Activity,[35],1.58 µg/mg
same,Activity,[36],3.28 µg/mg
same,Activity,[37],2.57 µg/mg
same,IC50,[38],0.92 µM
same,Ratio IC50,[39],>8.5
same,Ratio IC50,[40],>8.5
